Assay results from ChEMBL document CHEMBL2057095, “Discovery and SAR of orally efficacious tetrahydropyridopyridazinone PARP inhibitors for the treatment of cancer” (Bioorg Med Chem, 2012).

How the values were obtained:
[1] = AUC (0 to 3 hrs) in mouse at 10 mg/kg, po; type: ADME, organism-based; parameters: time < 3 hr, dose 10 mg/kg, route oral; conditions: plasma
Summary of the method: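 Screening mouse PK: single oral dose of 10 mg/kg; plasma concentrations determined up to 3 h.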

Mus musculus [2] = assay: (§1) Oral bioavailability in mouse at 10 mg/kg; type: ADME, organism-based; conditions: in vivo
Summary of the method: (§2)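 Standard mouse PK: oral dose of 10 mg/kg and intravenous dose of 3 mg/kg; plasma concentrations determined up to 8 h.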

[3] = Half life in mouse at 3 mg/kg, iv; type: ADME, organism-based; parameters: dose 3 mg/kg, route intravenous; conditions: in vivo; summary of the method: as §2
Mus musculus [4] = assay: (§3) AUC (0 to 8 hrs) in mouse at 10 mg/kg, po; type: ADME, organism-based, Plasma; parameters: time < 8 hr, dose 10 mg/kg, route oral; conditions: in vivo, 8 h; summary of the method: as §2
[5] = Cmax in mouse at 10 mg/kg, po; type: ADME, organism-based; parameters: dose 10 mg/kg, route oral; conditions: in vivo; summary of the method: as §2
[6] = Volume of distribution at steady state in mouse at 10 mg/kg, po and 3 mg/kg, iv; type: ADME, organism-based; conditions: in vivo, read-out: Vdss; summary of the method: as §2
Mus musculus [7] = assay: (§4) Clearance in mouse at 10 mg/kg, po and 3 mg/kg, iv; type: ADME, organism-based; conditions: in vivo; summary of the method: as §2
B16-F10 [8] = assay: Potentiation of temozolomide-induced antitumor activity against mouse B16F10 cells xenografted in po dosed C57BL/6 mouse assessed as tumor growth inhibition administered BID from day 5 to day 10 post-tumor implantation; type: functional, organism-based
Summary of the method: (§5)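 Syngeneic B16F10 melanoma: 6 × 10⁴ cells in 50% matrigel injected s.c. into the flank of female C57BL/6 mice, 6–8 weeks old, 20 g. PARP inhibitor given orally on days 5–10 at 10, 30 or 60 mg/kg/day, bid. TMZ given orally at 50 mg/kg/day, qd, days 5–10. Tumor growth and body weight followed to day 21.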

Mus musculus [9] = assay: Toxicity in C57BL/6 mouse bearing B16F10 tumor assessed as mortality at 10 to 30 mg/kg/day, po administered BID from day 5 to day 10 post-tumor implantation co-administered with temozolomide; type: organism-based; parameters: route oral; conditions: in vivo
Mus musculus [10] = assay: Toxicity in C57BL/6 mouse bearing B16F10 tumor assessed as body weight loss at 30 mg/kg/day, po administered BID from day 5 to day 10 post-tumor implantation co-administered with temozolomide relative to vehicle-treated control; type: organism-based; parameters: route oral; conditions: in vivo; summary of the method: as §5
Mus musculus [11] = assay: Toxicity in C57BL/6 mouse bearing B16F10 tumor assessed as body weight loss at 60 mg/kg/day, po administered BID from day 5 to day 10 post-tumor implantation co-administered with temozolomide relative to vehicle-treated control; conditions: in vivo
Mus musculus [12] = assay: Toxicity in C57BL/6 mouse bearing B16F10 tumor assessed as body weight loss at 50 mg/kg/day, po administered QD from day 5 to day 9 post-tumor implantation relative to vehicle-treated control; type: organism-based; parameters: route oral; conditions: in vivo
Summary of the method: (§6)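 Syngeneic B16F10 model: 6 × 10⁴ cells with 50% matrigel implanted s.c. into the flank of female C57BL/6 mice (6–8 weeks, 20 g). […] TMZ given orally at 50 mg/kg/day once daily over the same days. Tumor growth and body weight monitored.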

Mus musculus [13] = assay: Toxicity in C57BL/6 mouse bearing B16F10 tumor assessed as body weight loss at 50 mg/kg/day, po administered QD from day 5 to day 10 post-tumor implantation relative to vehicle-treated control; type: organism-based; parameters: route oral; conditions: in vivo; summary of the method: as §5
Mus musculus [14] = assay: Antitumor activity against B16F10 tumor xenografted in C57BL/6 mouse assessed as tumor growth inhibition at 50 mg/kg/day, po administered QD from day 5 to day 10 post-tumor implantation; type: organism-based; parameters: route oral; conditions: C57BL/6, B16-F10, po, read-out: GI; summary of the method: as §5
Mus musculus [15] = assay: Toxicity in C57BL/6 mouse bearing B16F10 tumor assessed as body weight loss at 5 mg/kg/day, po administered BID from day 5 to day 9 post-tumor implantation co-administered with temozolomide relative to vehicle-treated control; type: organism-based; parameters: route oral; conditions: in vivo; summary of the method: as §6
[16] = as §1; type: ADME, organism-based; conditions: in vivo; summary of the method: as §2
[17] = as §3; type: ADME, organism-based, Plasma; parameters: time < 8 hr, dose 10 mg/kg, route oral; conditions: plasma; summary of the method: as §2
[18] = as §4; type: ADME, organism-based; conditions: in vivo; summary of the method: as §2
B16-F10 [19] = assay: Potentiation of TMZ antitumor activity against mouse B16F10 cells xenografted in po dosed C57BL/6 mouse assessed as increase in tumor growth inhibition administered BID from day 5 to day 9 post-tumor implantation; type: functional, organism-based; summary of the method: as §6
Mus musculus [20] = assay: (§7) Toxicity in C57BL/6 mouse bearing B16F10 tumor assessed as body weight loss at […], po administered BID from day 5 to day 9 post-tumor implantation co-administered with temozolomide relative to vehicle-treated control; type: organism-based; parameters: route oral; conditions: in vivo
Mus musculus [21] = assay: as §7; type: organism-based; parameters: route oral; conditions: in vivo; remark: listed apart in the source

AUC(0-t) at 3 h [1] | F (Mus musculus [2]) | half-life [3] | AUC (Mus musculus [4]) | Cmax [5] | Vd [6] | CL (Mus musculus [7]) | SMILES | further results
70 ng·h/mL |  |  |  |  |  |  | O=C(c1cc(Cc2n[nH]c(=O)c3c2NCCC3)ccc1F)N1CCN(C(=O)C(F)(F)F)CC1 | 
70 ng·h/mL |  |  |  |  |  |  | CC(=O)N1CCN(C(=O)c2cc(Cc3n[nH]c(=O)c4c3NCCC4)ccc2F)CC1 | 
 | 13% | 16.8 min | 0.33 µg·h/mL | 140 ng/mL | 4.78 L/kg | 11.72 L/h/kg | O=C1CCCN1c1cc(Cc2n[nH]c(=O)c3c2CCCC3)ccc1F | 
2900 ng·h/mL |  |  |  |  |  |  | O=C(c1cc(Cc2n[nH]c(=O)c3c2NCCC3)ccc1F)N1CCN(c2ccccc2)CC1 | 
70 ng·h/mL |  |  |  |  |  |  | O=C1CCCC(=O)N1c1cc(Cc2n[nH]c(=O)c3c2NCCC3)ccc1F | 
 |  |  |  |  |  |  | Cn1nnc2c(C(N)=O)ncn2c1=O [TEMOZOLOMIDE] | Activity (Mus musculus [12]): 2%; Activity (Mus musculus [13]): 1%; inhibition at 50 mg/kg (Mus musculus [14]): 30%
2900 ng·h/mL |  | 156 min |  | 2010 ng/mL | 7.66 L/kg |  | O=C(c1cc(Cc2n[nH]c(=O)c3c2NCCC3)ccc1F)N1CCN(c2ccccn2)CC1 | Activity (Mus musculus [15]): 21%; bioavailability [16]: 67%; AUC(0-t) at 8 h [17]: 5950 ng·h/mL; clearance [18]: 34 mL/min/kg; Activity (B16-F10 [19]): Dose-dependent effect; Activity (Mus musculus [20]): 3%; Activity (Mus musculus [21]): 3%
 | 48% | 21.6 min | 2.38 µg·h/mL | 1030 ng/mL | 2.33 L/kg | 4.55 L/h/kg | O=C(c1cc(Cc2n[nH]c(=O)c3c2CCCC3)ccc1F)N1CCN(c2ncccn2)CC1 | 
 | 74% | 66 min | 2.7 µg·h/mL | 1090 ng/mL | 9.48 L/kg | 5.92 L/h/kg | O=C(c1cc(Cc2n[nH]c(=O)c3c2CCCC3)ccc1F)N1CCN(c2ccccn2)CC1 | 
2900 ng·h/mL |  | 232 min |  | 5600 ng/mL | 4.99 L/kg |  | O=C(c1cc(Cc2n[nH]c(=O)c3c2NCCC3)ccc1F)N1CCN(c2ncccn2)CC1 | bioavailability [16]: 36%; AUC(0-t) at 8 h [17]: 9060 ng·h/mL; clearance [18]: 14.8 mL/min/kg

SMILES | AUC(0-t) at 3 h [1] | F (Mus musculus [2]) | half-life [3] | AUC (Mus musculus [4]) | Cmax [5] | Vd [6] | CL (Mus musculus [7]) | further results
O=C1CCCN1c1cc(Cc2n[nH]c(=O)c3c2NCCC3)ccc1F |  | 106% | 29.4 min | 3.11 µg·h/mL | 1500 ng/mL | 5.25 L/kg | 7.43 L/h/kg | Activity (B16-F10 [8]): Dose-dependent effect; Activity (Mus musculus [9]): Non-toxic; Activity (Mus musculus [10]): 3%; Activity (Mus musculus [11]): 12%
